This passage reports IC50, EC50 and Activity results from ChEMBL document CHEMBL1148134, “Differentiation- and apoptosis-inducing activities by pentacyclic triterpenes on a mouse melanoma cell line” (J Nat Prod, 2002).

Active and inactive are the calls of the source. The calls are words filed in the database; no cut-off is given here. Where only a bound is given, the exact number is not on record here.

For assay [1], the system named is B16. As to the kind of experiment: Growth inhibition of mouse B16 2F2 cells after 3 days. The assay is classed as functional, cell-based. Particulars: B16, 72 h. The method, boiled down: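 B16 2F2 melanoma subclone, 1 × 10^5 cells per 1 mL aliquot, exposed to a range of triterpene concentrations for 3 days. Viable cells counted as in earlier work. IC50 = concentration giving 50% growth inhibition.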

In assay [2] the test system is B16. The experiment in a line: Induction of melanogenesis in mouse B16 2F2 cells assessed as intracellular melanin content after 3 days. In kind it is functional. The following applies: B16, 72 h, read-out: ED50 (the source's name). The essentials: (§1)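 Aliquots of 1 × 10^5 B16 2F2 cells in 1 mL incubated 3 days (72 h) across a triterpene concentration range, including 1.0 and 10 µM. Intracellular melanin content measured per previously described method. ED50 derived from dose-response curves of melanogenesis up-regulation.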

Assay [3] concerns B16. The experiment in a line: Induction of apoptosis in mouse B16 2F2 cells assessed as condensation and fragmentation of nuclei at 10 uM after 48 hrs by Hoechst 33258 staining based fluorescence microscopy. In kind it is functional. The essentials: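 B16 2F2 cells held with or without triterpene at 10 µM for 48 h, collected, washed in PBS, fixed in 1% glutaraldehyde, then stained 30 min with 50 µM Hoechst 33258. Nuclear condensation/fragmentation scored by fluorescence microscopy, apoptotic cells counted manually on at least 200 cells.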

In assay [4] the test system is B16. The experiment in a line: Induction of melanogenesis in mouse B16 2F2 cells assessed as intracellular melanin content up to 10 uM after 3 days. The assay is classed as functional, cell-based. The essentials: as §1

What is called IC50 is the midpoint of a concentration-inhibition curve. A high value points to weaker potency. For `C[C@H]1[C@H](C)CC[C@]2(C)CC[C@]3(C)C(=CC[C@@H]4[C@@]5(C)CC[C@H](O)C(C)(C)[C@@H]5CC[C@]43C)[C@H]12`, the IC50 in the assay on B16 [1] amounted to 50 µM. Moreover, the EC50 in the assay with B16 [2] is greater than 50 µM.

As for `CC1(C)CC[C@]2(C)CC[C@]3(C)C(=CC[C@@H]4[C@@]5(C)CCC(=O)C(C)(C)[C@@H]5CC[C@]43C)[C@@H]2C1`, in the assay on B16 [1], the midpoint of inhibition, the IC50, lay at 38.7 µM. Also, the EC50 in the assay on B16 [2] is greater than 50 µM.

`C[C@H]1[C@H](C)CC[C@]2(C)CC[C@]3(C)C(=CC[C@@H]4[C@@]5(C)CCC(=O)C(C)(C)[C@@H]5CC[C@]43C)[C@H]12` displayed an IC50 in the assay on B16 [1] of 40.3 µM. Further, in the assay on B16 [2], the EC50 is greater than 50 µM.

On to `C=C(C)[C@@H]1CC[C@]2(COC(C)=O)CC[C@]3(C)[C@H](CC[C@@H]4[C@@]5(C)CC[C@H](OC(C)=O)C(C)(C)[C@@H]5CC[C@]43C)[C@@H]12` [BETULIN DIACETATE], for which, in the assay with B16 [1], inhibition was half-maximal at 36.8 µM (IC50). Besides, the EC50 in the assay on B16 [2] came out at 3.4 µM.

Consider `C=C(C)[C@@H]1CC[C@]2(C=O)CC[C@]3(C)[C@H](CC[C@@H]4[C@@]5(C)CC[C@H](O)C(C)(C)[C@@H]5CC[C@]43C)[C@@H]12` [BETULINALDEHYDE], for which 6.4 µM corresponded to half-maximal inhibition in the assay on B16 [1] (IC50). In addition, the EC50 in the assay with B16 [2] stood at 3.3 µM. For the same compound, the Activity with B16 [3] is listed as 70.4%.

`C=C(C)[C@@H]1CC[C@]2(C(=O)O)CC[C@]3(C)[C@H](CC[C@@H]4[C@@]5(C)CC[C@H](O)C(C)(C)[C@@H]5CC[C@]43C)[C@@H]12` [BETULINIC ACID] displayed an IC50 with B16 [1] of 7.9 µM. Further, in the assay with B16 [2], the EC50 came to 4.1 µM.

For the compound `C=C(C)[C@@H]1CC[C@]2(CO)CC[C@]3(C)[C@H](CC[C@@H]4[C@@]5(C)CC[C@H](O)C(C)(C)[C@@H]5CC[C@]43C)[C@@H]12` [BETULIN], in the assay with B16 [1], the IC50 is 27.4 µM. Moreover, the EC50 in the assay with B16 [2] came out at 4.8 µM.

`C=C(C)[C@@H]1CC[C@]2(C=O)CC[C@]3(C)[C@H](CC[C@@H]4[C@@]5(C)CCC(=O)C(C)(C)[C@@H]5CC[C@]43C)[C@@H]12` [BETULONAL] displayed an IC50 with B16 [1] of 4.1 µM. Moreover, the EC50 in the assay with B16 [2] came to 0.35 µM.

`C=C(C)[C@@H]1CC[C@]2(CO)CC[C@]3(C)[C@H](CC[C@@H]4[C@@]5(C)CCC(=O)C(C)(C)[C@@H]5CC[C@]43C)[C@@H]12` [BETULONE] displayed an IC50 in the assay with B16 [1] of 29.3 µM. Besides, the EC50 in the assay with B16 [2] turned out to be 0.19 µM.

In the assay with B16 [1], `CC1(C)CC[C@]2(CO)CC[C@]3(C)C(=CC[C@@H]4[C@@]5(C)CC[C@H](O)C(C)(C)[C@@H]5CC[C@]43C)[C@@H]2C1` [ERYTHRODIOL] displayed an IC50 of 33.4 µM. In the assay with B16 [2], the EC50 is greater than 50 µM.

Take `C=C(C)[C@@H]1CC[C@]2(C)CC[C@]3(C)[C@H](CC[C@@H]4[C@@]5(C)CCC(=O)C(C)(C)[C@@H]5CC[C@]43C)[C@@H]12` [LUPENONE]: the IC50 in the assay with B16 [1] was found to be 25.4 µM. Moreover, in the assay with B16 [2], the EC50 was determined as 0.35 µM.

In the assay with B16 [1], `C=C(C)[C@@H]1CC[C@]2(C)CC[C@]3(C)[C@H](CC[C@@H]4[C@@]5(C)CC[C@H](OC(C)=O)C(C)(C)[C@@H]5CC[C@]43C)[C@@H]12` [LUPENYL ACETATE] showed a half-maximal inhibitory concentration (IC50) of 22.7 µM. For the same compound, the EC50 in the assay with B16 [2] is 7.5 µM.

In the assay with B16 [1], `C=C(C)[C@@H]1CC[C@]2(C)CC[C@]3(C)[C@H](CC[C@@H]4[C@@]5(C)CC[C@H](O)C(C)(C)[C@@H]5CC[C@]43C)[C@@H]12` [LUPEOL] had an IC50 of 38 µM. Besides, the EC50 in the assay on B16 [2] was determined as 9.9 µM.

On to `C=C(C)[C@@H]1CC[C@]2(C(=O)OC)CC[C@]3(C)[C@H](CC[C@@H]4[C@@]5(C)CC[C@H](O)C(C)(C)[C@@H]5CC[C@]43C)[C@@H]12` [METHYL BETULINATE], for which the IC50 in the assay on B16 [1] worked out at 4.9 µM. Further, in the assay with B16 [2], the EC50 was found to be 2.5 µM.

In the assay with B16 [1], `CC1(C)CC[C@]2(C(=O)O)CC[C@]3(C)C(=CC[C@@H]4[C@@]5(C)CC[C@H](O)C(C)(C)[C@@H]5CC[C@]43C)[C@@H]2C1` [OLEANOLIC_ACID] showed an IC50 of 4.8 µM. Further, the result in the assay on B16 [4] was inactive.

`C[C@H]1[C@H](C)CC[C@]2(C(=O)O)CC[C@]3(C)C(=CC[C@@H]4[C@@]5(C)CC[C@H](O)C(C)(C)[C@@H]5CC[C@]43C)[C@H]12` [URSOLIC ACID] showed an IC50 with B16 [1] of 3.1 µM. Also, the outcome in the assay with B16 [4] was inactive.

Turning to `C[C@H]1[C@H](C)CC[C@]2(CO)CC[C@]3(C)C(=CC[C@@H]4[C@@]5(C)CC[C@H](O)C(C)(C)[C@@H]5CC[C@]43C)[C@H]12` [UVAOL], in the assay with B16 [1], the IC50 is 46.8 µM. Moreover, the EC50 with B16 [2] is greater than 50 µM.

In the case of `CC1(C)CC[C@]2(C)CC[C@]3(C)C(=CC[C@@H]4[C@@]5(C)CC[C@H](O)C(C)(C)[C@@H]5CC[C@]43C)[C@@H]2C1` [beta-AMYRIN], the midpoint of inhibition with B16 [1], the IC50, lay at 48.8 µM. Further, the EC50 in the assay on B16 [2] is greater than 50 µM.
